Laboratory results as given in ChEMBL document CHEMBL5303300, “EUbOPEN Chemogenomics Library - Multiplex” (2023).
Several values for one entry are separate records, joined by “and”; a condition that tells them apart may be missing. Equal values may be shown once.

How the values were obtained:
Fibroblast = test: Multiplex assay against human fibroblast; assay type: toxicity, cell-based; details: number of replicates 2
Method in brief: (§1)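 Phenotypes for tubulin, mitochondrial mass and membrane permeability are expressed as per cents of healthy-nucleus cells. Cells were stained live at seeding with Hoechst33342, BioTracker Green Microtubule Cytoskeleton Dye, MitoTracker Red and Annexin V Alexa Fluor 680, then imaged after compound addition on a CQ1 microscope at 37°C and 5% CO2. Machine-learning gating in CellPathfinder separated Hoechst high-intensity objects from normal cells, divided normal cells by nuclear state (healthy, pyknosed, fragmented) and divided pyknosed cells into mitotic or apoptotic.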

HEK-293T = test: Multiplex assay against HEK293T; assay type: toxicity, cell-based; details: human, number of replicates 2; method in brief: as §1
[1] = 24 h, 10 µM, compound concentration 10 uM
[2] = 48 h, 1 µM, compound concentration 1 uM
[3] = 48 h, 10 µM, compound concentration 10 uM
[4] = 12 h, 1 µM, compound concentration 1 uM
[5] = 12 h, 10 µM, compound concentration 10 uM
[6] = 24 h, 1 µM, compound concentration 1 uM

For `CN(C)C/C=C/C(=O)Nc1cccc(S(=O)(=O)N2CCC(NC(=O)c3n[nH]cc3NC(=O)c3c(Cl)cc(Cl)cc3Cl)CC2)c1`, the “Population Mitochondria Different-Phenotype (%)” value (Fibroblast; [1]) was 25% and 21%, the “Population Mitotic Cells (%)” value (Fibroblast; [1]) was 26% and 22% and the “Population Normal (%)” value (Fibroblast; [1]) was 99% and 100%. The “Population Pyknosed Nuclei (%)” value (Fibroblast; [1]) was 65% and 57%, the “Population Tubulin-Different-Phenotype (%)” value (Fibroblast; [1]) was 80% and 74% and the “Total Cell Count” value (Fibroblast; [1]) was 227 and 226. For the same compound, the “Population Apoptotic (%)” value (Fibroblast; [2]) was 70% and 64%, the “Population Fragmented Nuclei (%)” value (Fibroblast; [2]) was 14% and 12% and the “Population Healthy Nuclei (%)” value (Fibroblast; [2]) was 44% and 50%. For the same compound, the “Population Hoechst High Intensity Objects (%)” value (Fibroblast; [2]) was 0%, the “Population Membrane Permeable-Phenotype (%)” value (Fibroblast; [2]) was 18% and the “Population Mitotic Cells (%)” value (Fibroblast; [2]) was 29% and 35%. For the same compound, the “Population Normal (%)” value (Fibroblast; [2]) was 100%, the “Population Pyknosed Nuclei (%)” value (Fibroblast; [2]) was 40% and 37% and the “Population Tubulin-Different-Phenotype (%)” value (Fibroblast; [2]) was 39% and 51%. For the same compound, the “Total Cell Count” value (Fibroblast; [2]) was 166 and 150, the “Population Apoptotic (%)” value (Fibroblast; [3]) was 91% and 94% and the “Population Fragmented Nuclei (%)” value (Fibroblast; [3]) was 16% and 12%. For the same compound, the “Population Healthy Nuclei (%)” value (Fibroblast; [3]) was 5% and 6%, the “Population Hoechst High Intensity Objects (%)” value (Fibroblast; [3]) was 1% and 0% and the “Population Membrane Permeable-Phenotype (%)” value (Fibroblast; [3]) was 80% and 66%. The “Population Mitochondria Different-Phenotype (%)” value (Fibroblast; [3]) was 10% and 0%, the “Population Mitotic Cells (%)” value (Fibroblast; [3]) was 8% and 5% and the “Population Normal (%)” value (Fibroblast; [3]) was 98% and 99%. For the same compound, the “Population Pyknosed Nuclei (%)” value (Fibroblast; [3]) was 77% and 80%, the “Population Tubulin-Different-Phenotype (%)” value (Fibroblast; [3]) was 70% and 66% and the “Total Cell Count” value (Fibroblast; [3]) was 191 and 189. The “Population Apoptotic (%)” value (HEK-293T; [4]) was 38% and 72%, the “Population Fragmented Nuclei (%)” value (HEK-293T; [4]) was 3% and 4% and the “Population Healthy Nuclei (%)” value (HEK-293T; [4]) was 89% and 87%. For the same compound, the “Population Hoechst High Intensity Objects (%)” value (HEK-293T; [4]) was 10%, the “Population Membrane Permeable-Phenotype (%)” value (HEK-293T; [4]) was 2% and 1% and the “Population Mitochondria Different-Phenotype (%)” value (HEK-293T; [4]) was 49% and 45%. For the same compound, the “Population Mitotic Cells (%)” value (HEK-293T; [4]) was 61% and 28%, the “Population Normal (%)” value (HEK-293T; [4]) was 89% and the “Population Pyknosed Nuclei (%)” value (HEK-293T; [4]) was 6% and 7%. The “Population Tubulin-Different-Phenotype (%)” value (HEK-293T; [4]) was 86% and 90%, the “Total Cell Count” value (HEK-293T; [4]) was 376 and 356 and the “Population Apoptotic (%)” value (HEK-293T; [5]) was 87% and 90%. The “Population Fragmented Nuclei (%)” value (HEK-293T; [5]) was 2% and 4%, the “Population Healthy Nuclei (%)” value (HEK-293T; [5]) was 84% and 79% and the “Population Hoechst High Intensity Objects (%)” value (HEK-293T; [5]) was 16% and 14%. The “Population Membrane Permeable-Phenotype (%)” value (HEK-293T; [5]) was 5% and 1%, the “Population Mitochondria Different-Phenotype (%)” value (HEK-293T; [5]) was 87% and 88% and the “Population Mitotic Cells (%)” value (HEK-293T; [5]) was 12% and 9%. The “Population Normal (%)” value (HEK-293T; [5]) was 83% and 85%, the “Population Pyknosed Nuclei (%)” value (HEK-293T; [5]) was 13% and 16% and the “Population Tubulin-Different-Phenotype (%)” value (HEK-293T; [5]) was 96% and 97%. For the same compound, the “Total Cell Count” value (HEK-293T; [5]) was 417 and 374, the “Population Apoptotic (%)” value (HEK-293T; [6]) was 80% and the “Population Fragmented Nuclei (%)” value (HEK-293T; [6]) was 2% and 3%. For the same compound, the “Population Healthy Nuclei (%)” value (HEK-293T; [6]) was 90% and 85%, the “Population Hoechst High Intensity Objects (%)” value (HEK-293T; [6]) was 13% and 11% and the “Population Membrane Permeable-Phenotype (%)” value (HEK-293T; [6]) was 1% and 0%. The “Population Mitochondria Different-Phenotype (%)” value (HEK-293T; [6]) was 70% and 63%, the “Population Mitotic Cells (%)” value (HEK-293T; [6]) was 19% and 20% and the “Population Normal (%)” value (HEK-293T; [6]) was 86% and 88%. For the same compound, the “Population Pyknosed Nuclei (%)” value (HEK-293T; [6]) was 7% and 10%, the “Population Tubulin-Different-Phenotype (%)” value (HEK-293T; [6]) was 87% and 89% and the “Total Cell Count” value (HEK-293T; [6]) was 336 and 325. For the same compound, the “Population Apoptotic (%)” value (HEK-293T; [1]) was 94% and 91%, the “Population Fragmented Nuclei (%)” value (HEK-293T; [1]) was 2% and 4% and the “Population Healthy Nuclei (%)” value (HEK-293T; [1]) was 64% and 53%. For the same compound, the “Population Hoechst High Intensity Objects (%)” value (HEK-293T; [1]) was 19% and 22%, the “Population Membrane Permeable-Phenotype (%)” value (HEK-293T; [1]) was 3% and 4% and the “Population Mitochondria Different-Phenotype (%)” value (HEK-293T; [1]) was 93% and 90%. For the same compound, the “Population Mitotic Cells (%)” value (HEK-293T; [1]) was 6% and 8%, the “Population Normal (%)” value (HEK-293T; [1]) was 80% and 77% and the “Population Pyknosed Nuclei (%)” value (HEK-293T; [1]) was 32% and 42%. The “Population Tubulin-Different-Phenotype (%)” value (HEK-293T; [1]) was 71% and 67%, the “Total Cell Count” value (HEK-293T; [1]) was 381 and 319 and the “Population Apoptotic (%)” value (HEK-293T; [2]) was 92% and 73%. The “Population Fragmented Nuclei (%)” value (HEK-293T; [2]) was 3% and 2%, the “Population Healthy Nuclei (%)” value (HEK-293T; [2]) was 86% and 82% and the “Population Hoechst High Intensity Objects (%)” value (HEK-293T; [2]) was 20% and 12%. For the same compound, the “Population Membrane Permeable-Phenotype (%)” value (HEK-293T; [2]) was 1%, the “Population Mitochondria Different-Phenotype (%)” value (HEK-293T; [2]) was 75% and 81% and the “Population Normal (%)” value (HEK-293T; [2]) was 79% and 87%. The “Population Pyknosed Nuclei (%)” value (HEK-293T; [2]) was 10% and 15%, the “Population Tubulin-Different-Phenotype (%)” value (HEK-293T; [2]) was 85% and 91% and the “Total Cell Count” value (HEK-293T; [2]) was 328 and 309. For the same compound, the “Population Apoptotic (%)” value (HEK-293T; [3]) was 78% and 71%, the “Population Fragmented Nuclei (%)” value (HEK-293T; [3]) was 6% and the “Population Healthy Nuclei (%)” value (HEK-293T; [3]) was 30% and 25%. The “Population Hoechst High Intensity Objects (%)” value (HEK-293T; [3]) was 14%, the “Population Membrane Permeable-Phenotype (%)” value (HEK-293T; [3]) was 3% and 7% and the “Population Mitochondria Different-Phenotype (%)” value (HEK-293T; [3]) was 90% and 76%. For the same compound, the “Population Mitotic Cells (%)” value (HEK-293T; [3]) was 21% and 28%, the “Population Normal (%)” value (HEK-293T; [3]) was 85% and the “Population Pyknosed Nuclei (%)” value (HEK-293T; [3]) was 62% and 68%. For the same compound, the “Population Tubulin-Different-Phenotype (%)” value (HEK-293T; [3]) was 65% and 78% and the “Total Cell Count” value (HEK-293T; [3]) was 442 and 399.
